Data set [1] has as its system Rattus norvegicus. In words: Reduction of angiotensin 2-stimulated plasma aldosterone time-weighted average (0 to 8 hrs) in Sprague-Dawley rat at 1 mg/kg, po. In kind it is functional. More on the design: scale not given: the % may be the effect or the level left. The procedure, abridged: (§1)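 Angiotensin-II infusion in Sprague–Dawley rats (n = 3) raised baseline plasma aldosterone; oral dosing in corn starch/water or HCl (1.5 equiv of 1 N)/cornstarch/water; plasma sampled at set times; time-weighted average drug level 0–8 h; time-weighted average % fall in plasma aldosterone from baseline.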

Data set [2] relates to Rattus norvegicus. In words: Time-weighted average (0 to 8 hrs) in Sprague-Dawley rat at 1 mg/kg, po. In kind it is ADME, organism-based. More on the design: dose 1 mg/kg, route oral. The conditions noted are these: in vivo. The procedure, abridged:
as §1

Data set [3] in a line: Oral bioavailability in Sprague-Dawley rat at 1 mg/kg. In kind it is ADME, organism-based. To be noted: in vivo. The procedure, abridged:
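Sprague–Dawley rats (n = 3), oral dose in corn starch/water or HCl (1.5 equiv of 1 N)/cornstarch/water; %F calculated against a 0.3 mg/kg intra-arterial dose.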

The target of data set [4] is T1, Cytochrome P450 11B2, mitochondrial (Homo sapiens, UniProt P19099).
T1 sequence (P19099 whole entry): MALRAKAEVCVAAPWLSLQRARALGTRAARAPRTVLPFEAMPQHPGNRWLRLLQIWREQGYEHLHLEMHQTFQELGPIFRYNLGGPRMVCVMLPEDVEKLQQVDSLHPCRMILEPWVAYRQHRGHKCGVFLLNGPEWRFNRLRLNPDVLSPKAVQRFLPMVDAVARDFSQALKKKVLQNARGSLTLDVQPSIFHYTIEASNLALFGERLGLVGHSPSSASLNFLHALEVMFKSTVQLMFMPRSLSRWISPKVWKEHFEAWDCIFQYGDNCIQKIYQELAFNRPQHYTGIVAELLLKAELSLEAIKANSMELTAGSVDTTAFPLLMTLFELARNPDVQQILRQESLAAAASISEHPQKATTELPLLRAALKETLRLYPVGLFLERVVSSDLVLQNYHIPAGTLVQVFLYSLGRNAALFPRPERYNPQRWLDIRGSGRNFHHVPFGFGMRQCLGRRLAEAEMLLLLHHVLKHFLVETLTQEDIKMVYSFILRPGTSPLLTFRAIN
Briefly: Inhibition of CYP11B2 in human NCI-H295R cells assessed as inhibition of angiotensin-2-induced aldosterone production after 24 hrs by RIA. In kind it is cell-based.

For data set [5], the target named is T2, Cytochrome P450 11B1, mitochondrial (Homo sapiens, UniProt P15538).
T2 sequence (P15538 whole entry): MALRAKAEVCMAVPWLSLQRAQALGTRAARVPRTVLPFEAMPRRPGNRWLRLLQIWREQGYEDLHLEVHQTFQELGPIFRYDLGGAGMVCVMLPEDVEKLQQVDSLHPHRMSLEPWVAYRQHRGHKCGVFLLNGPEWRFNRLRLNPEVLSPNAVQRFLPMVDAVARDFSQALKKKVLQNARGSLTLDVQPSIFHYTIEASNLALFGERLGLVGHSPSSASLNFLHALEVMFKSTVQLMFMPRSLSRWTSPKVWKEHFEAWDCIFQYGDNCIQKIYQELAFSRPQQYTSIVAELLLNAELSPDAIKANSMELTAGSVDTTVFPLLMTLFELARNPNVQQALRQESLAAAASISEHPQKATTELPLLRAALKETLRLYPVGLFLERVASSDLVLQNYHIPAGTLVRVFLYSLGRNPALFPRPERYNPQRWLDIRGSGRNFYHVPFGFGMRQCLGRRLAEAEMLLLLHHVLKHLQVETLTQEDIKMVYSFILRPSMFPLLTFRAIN
In words: Inhibition of human recombinant CYP11B1 using 11-deoxycortisol as substrate by cell-based assay.

For data set [6], the target named is T1, Cytochrome P450 11B2, mitochondrial. Briefly: Inhibition of human recombinant CYP11B2 using 11-deoxycorticosterone as substrate by cell-based assay.
The target in another data set is T3, Aromatase (Homo sapiens, UniProt P11511).
T3 sequence (P11511 whole entry): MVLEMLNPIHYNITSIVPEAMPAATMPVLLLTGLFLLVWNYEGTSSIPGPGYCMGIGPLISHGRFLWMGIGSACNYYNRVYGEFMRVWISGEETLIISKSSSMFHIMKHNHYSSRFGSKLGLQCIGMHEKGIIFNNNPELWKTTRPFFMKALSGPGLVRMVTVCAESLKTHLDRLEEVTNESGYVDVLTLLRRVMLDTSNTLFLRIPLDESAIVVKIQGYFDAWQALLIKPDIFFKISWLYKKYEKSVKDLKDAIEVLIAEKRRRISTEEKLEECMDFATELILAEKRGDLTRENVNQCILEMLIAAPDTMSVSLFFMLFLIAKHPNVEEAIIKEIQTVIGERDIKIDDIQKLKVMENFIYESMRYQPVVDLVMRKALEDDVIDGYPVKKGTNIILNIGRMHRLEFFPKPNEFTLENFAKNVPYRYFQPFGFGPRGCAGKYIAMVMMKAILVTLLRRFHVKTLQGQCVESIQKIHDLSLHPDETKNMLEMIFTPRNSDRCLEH

Another data set has as its target T4, CYP19 (aromatase) (Homo sapiens, UniProt P11511).
T4 sequence (P11511 whole entry): T3 sequence (P11511 whole entry)
Briefly: Inhibition of human CYP19 at 1 uM preincubated for 10 mins followed by protein addition measured after 90 mins by fluorimetric analysis relative to control.

Data set [7] addresses T5, Cytochrome P450 11B1, mitochondrial (Rattus norvegicus, UniProt P15393).
T5 sequence (P15393 whole entry): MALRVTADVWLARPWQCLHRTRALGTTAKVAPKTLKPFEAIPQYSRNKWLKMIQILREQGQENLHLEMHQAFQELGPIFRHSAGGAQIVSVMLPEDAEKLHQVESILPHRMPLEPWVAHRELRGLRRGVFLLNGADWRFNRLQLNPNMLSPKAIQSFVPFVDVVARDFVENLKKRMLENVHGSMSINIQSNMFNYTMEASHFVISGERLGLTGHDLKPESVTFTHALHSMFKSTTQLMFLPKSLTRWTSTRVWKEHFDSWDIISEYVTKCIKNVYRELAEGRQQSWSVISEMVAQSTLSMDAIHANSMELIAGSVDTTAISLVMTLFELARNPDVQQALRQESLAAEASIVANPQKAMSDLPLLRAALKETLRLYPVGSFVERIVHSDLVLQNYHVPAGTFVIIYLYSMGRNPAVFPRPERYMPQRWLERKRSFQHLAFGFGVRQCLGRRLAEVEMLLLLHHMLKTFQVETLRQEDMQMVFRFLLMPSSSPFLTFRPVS
In words: Inhibition of rat recombinant CYP11B1 using 11-deoxycortisol as substrate by cell-based assay.

The target in data set [8] is T6, Cytochrome P450 11B2, mitochondrial (Rattus norvegicus, UniProt P30099).
T6 sequence (P30099 whole entry): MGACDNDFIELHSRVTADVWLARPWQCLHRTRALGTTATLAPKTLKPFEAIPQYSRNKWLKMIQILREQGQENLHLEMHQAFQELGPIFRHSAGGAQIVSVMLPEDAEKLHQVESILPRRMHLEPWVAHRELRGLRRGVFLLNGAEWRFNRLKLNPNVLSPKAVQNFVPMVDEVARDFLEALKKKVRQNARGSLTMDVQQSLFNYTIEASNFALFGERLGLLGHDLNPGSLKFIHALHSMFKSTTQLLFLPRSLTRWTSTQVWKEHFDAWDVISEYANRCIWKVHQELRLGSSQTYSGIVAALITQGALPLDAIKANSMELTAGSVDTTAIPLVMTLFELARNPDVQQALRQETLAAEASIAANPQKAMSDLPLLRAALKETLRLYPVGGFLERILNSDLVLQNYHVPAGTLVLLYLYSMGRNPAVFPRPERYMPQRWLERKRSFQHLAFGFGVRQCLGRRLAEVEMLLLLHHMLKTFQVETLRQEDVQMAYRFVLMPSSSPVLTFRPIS
Briefly: Inhibition of rat recombinant CYP11B2 using 11-deoxycorticosterone as substrate by cell-based assay.

The next data set deals with Cytochrome P450 2D6 (Homo sapiens, UniProt P10635).
The next data set has as its target Cytochrome P450 2C9 (Homo sapiens, UniProt P11712).

24 compounds from ChEMBL document CHEMBL3098017, “Discovery and in Vivo Evaluation of Potent Dual CYP11B2 (Aldosterone Synthase) and CYP11B1 Inhibitors” (ACS Med Chem Lett, 2013) can be followed below.

A value given as a limit tells only on which side of the number the result lay.

Sequence of Cytochrome P450 2D6 (P10635 whole entry): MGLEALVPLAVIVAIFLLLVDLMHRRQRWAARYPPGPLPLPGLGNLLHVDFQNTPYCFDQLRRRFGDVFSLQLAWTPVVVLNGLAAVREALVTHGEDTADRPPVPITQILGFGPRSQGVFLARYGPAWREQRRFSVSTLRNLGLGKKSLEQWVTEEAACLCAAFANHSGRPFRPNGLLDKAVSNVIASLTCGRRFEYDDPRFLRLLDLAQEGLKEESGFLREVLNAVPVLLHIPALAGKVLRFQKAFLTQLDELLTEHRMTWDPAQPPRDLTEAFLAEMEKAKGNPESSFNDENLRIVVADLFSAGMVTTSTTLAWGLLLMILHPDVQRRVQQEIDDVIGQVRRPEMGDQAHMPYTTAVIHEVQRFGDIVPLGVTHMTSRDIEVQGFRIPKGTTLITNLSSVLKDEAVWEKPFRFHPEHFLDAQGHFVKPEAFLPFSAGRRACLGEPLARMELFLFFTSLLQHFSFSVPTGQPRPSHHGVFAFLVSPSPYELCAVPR
Sequence of Cytochrome P450 2C9 (P11712 whole entry): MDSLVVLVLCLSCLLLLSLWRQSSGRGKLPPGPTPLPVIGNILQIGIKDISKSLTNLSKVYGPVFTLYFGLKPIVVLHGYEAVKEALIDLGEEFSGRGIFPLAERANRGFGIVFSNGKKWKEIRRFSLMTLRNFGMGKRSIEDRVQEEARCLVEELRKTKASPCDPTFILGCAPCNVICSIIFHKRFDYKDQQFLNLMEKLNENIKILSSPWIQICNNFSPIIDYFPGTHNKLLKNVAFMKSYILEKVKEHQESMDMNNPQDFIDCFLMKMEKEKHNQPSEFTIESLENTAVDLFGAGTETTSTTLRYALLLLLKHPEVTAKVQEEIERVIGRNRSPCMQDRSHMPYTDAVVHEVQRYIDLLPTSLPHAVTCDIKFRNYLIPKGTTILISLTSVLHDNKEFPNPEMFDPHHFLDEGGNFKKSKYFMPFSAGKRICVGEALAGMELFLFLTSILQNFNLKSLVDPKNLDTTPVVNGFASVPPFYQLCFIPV

`Fc1ccc(-c2ccccc2[C@H]2CCCCc3cncn32)cc1` yielded an Activity in the data set with Rattus norvegicus [1] of 73%. In the data set with Rattus norvegicus [2], this compound displayed a Cave of 152 nM. Also, the bioavailability – broadly, the share of a dose that reaches the circulation, judged against a reference dose that is usually intravenous – in data set [3] stood at 8%. For the same compound, in [4], the IC50 (commonly the concentration that inhibits the measured activity by half) is 2 nM.
The compound `c1ccc(-c2ccccc2[C@H]2CCCCc3cncn32)cc1` came in with an Activity with Rattus norvegicus [1] of 27%. The compound also had a Cave with Rattus norvegicus [2] of 4 nM. The bioavailability in data set [3] is < 1%. For the same compound, the IC50 in data set [4] was 2 nM.
`N#Cc1ccc([C@H]2CCCCc3cncn32)c(F)c1` registered an Activity in the data set with Rattus norvegicus [1] of 69%. Besides, the IC50 amounted to 7.2 nM in data set [5], 3.2 nM in data set [6], 1100 nM against Aromatase and 42 nM in [4].
Regarding `N#Cc1ccc([C@H]2CCCCc3cncn32)c(Cl)c1`, the inhibition (usually the relative decrease from the control value, in per cent) at 1.5 h, 1 µM against CYP19 (aromatase) was determined as 100%. In addition, the IC50 in data set [4] was 16 nM.
On to `COc1cc(C#N)ccc1[C@H]1CCCCc2cncn21`, for which, in data set [4], the concentration for half-maximal inhibition (IC50) came out at 520 nM.
For the compound `COC(=O)[C@]1(c2ccc(C#N)cc2Cl)CCc2cncn21`, the Activity in the data set on Rattus norvegicus [1] is on record as 81%. The Cave in the data set on Rattus norvegicus [2] was found to be 6 nM. Besides, the bioavailability in data set [3] came out at 1%. Also, the half-maximal inhibitory concentration (IC50) against Aromatase amounted to 50 nM; in data set [4], 17 nM.
Regarding `COC(=O)[C@]1(c2ccc(C#N)cc2OC)CCc2cncn21`, the IC50 in data set [4] is 3 nM.
As for `COC(=O)[C@]1(c2ccc(C#N)cc2F)CCc2cncn21`, the IC50 in data set [4] was 351 nM.
`N#Cc1ccc([C@@]2(C(=O)OCc3ccc(F)cc3)CCc3cncn32)c(Cl)c1`: the IC50 in data set [5] is < 0.1 nM; in [6] it was 3.8 nM; in [4], 1.5 nM. This compound showed an inhibition at 1.5 h, 1 µM on CYP19 (aromatase) of 95%.
`COc1cc(C#N)ccc1[C@@]1(C(=O)N(C)Cc2ccc(F)cc2)CCc2cncn21`: the Activity in the data set on Rattus norvegicus [1] came out at 35%. Moreover, the Cave with Rattus norvegicus [2] amounted to 15 nM. In addition, the bioavailability in data set [3] amounted to 8%. At CYP19 (aromatase), the inhibition at 1.5 h, 1 µM was determined as 45%. Also, in data set [4], the IC50 is 5 nM.
Take `c1ccc(-c2ccccc2[C@H]2CCc3cncn32)cc1`: the IC50 in [4] worked out at 441 nM.
On the same count and under the same terms, the figure for `Fc1ccc(-c2ccccc2[C@H]2CCc3cncn32)cc1` is 140 nM.
`N#Cc1ccc([C@H]2CCc3cncn32)c(Cl)c1` yielded an Activity with Rattus norvegicus [1] of 51%. For the same compound, in the data set with Rattus norvegicus [2], the Cave worked out at 152 nM. Besides, in [3], the bioavailability was determined as 59%. Also, the IC50 in data set [4] is 13 nM.
In the data set with Rattus norvegicus [1], `COc1cc(C#N)ccc1[C@H]1CCc2cncn21` came in with an Activity of 50%. The Cave in the data set on Rattus norvegicus [2] came out at 33 nM. The same compound came in with a bioavailability in data set [3] of 18%. Also, on CYP19 (aromatase), the inhibition at 1.5 h, 1 µM was 80%. Moreover, in [4], the IC50 amounted to 5 nM.
For `Cc1cc(C#N)ccc1[C@H]1CCc2cncn21`, the 50% inhibitory concentration (IC50) turned out to be 386 nM in data set [7]; 24 nM in data set [8]; 1.5 nM in data set [5]; 0.9 nM in data set [6]; 8 nM in [4]. In addition, the inhibition at 1.5 h, 1 µM on CYP19 (aromatase) is 87%.
Turning to `N#Cc1ccc([C@H]2CCc3cncn32)c(Br)c1`, the inhibition at 1.5 h, 1 µM against CYP19 (aromatase) worked out at 47%. In addition, the IC50 in data set [4] turned out to be 10 nM.
Turning to `N#Cc1ccc([C@H]2CCCc3cncn32)c(-c2ccccc2)c1`, in data set [4], the IC50 was 56 nM.
Same read-out and setting: for `c1ccc(-c2ccccc2[C@H]2CCCc3cncn32)cc1` the value was 37 nM.
`N#Cc1ccc([C@H]2CCCc3cncn32)c(F)c1` registered an inhibition at 1.5 h, 1 µM on CYP19 (aromatase) of 20%. Also, in data set [4], the IC50 worked out at 87 nM.
In the data set with Rattus norvegicus [1], `N#Cc1ccc([C@H]2CCCCc3cncn32)c(-c2ccc(F)cc2)c1` gave an Activity of 66%. In addition, the Cave in the data set on Rattus norvegicus [2] was found to be 6 nM. Moreover, the bioavailability in data set [3] stood at 1%. In addition, the 50% inhibitory concentration (IC50) in [7] turned out to be 0.3 nM; in data set [8] it was 1 nM; in data set [5], 0.3 nM; in [6], 0.4 nM; in data set [4], 1 nM.
On CYP19 (aromatase), `N#Cc1ccc(C2CCCc3cncn32)c(Cl)c1` (racemic) registered an inhibition at 1.5 h, 1 µM of 99%. Also, in data set [4], the IC50 was 792 nM.
Take `Cc1cc(C#N)ccc1C1CCCc2cncn21` (racemic): the inhibition at 1.5 h, 1 µM on CYP19 (aromatase) was 100%. Moreover, in data set [4], the IC50 was determined as 464 nM.
Take `COc1cc(C#N)ccc1C1CCCc2cncn21` (racemic): on CYP19 (aromatase), the inhibition at 1.5 h, 1 µM was 100%. Also, in data set [4], the IC50 was 390 nM.
The compound `N#Cc1ccc([C@H]2CCc3cncn32)c(F)c1` [OSILODROSTAT] displayed an Activity in the data set with Rattus norvegicus [1] of 65%. For the same compound, the Cave with Rattus norvegicus [2] is given as 377 nM. In addition, in data set [3], the bioavailability was determined as 42%. Further, the IC50 is 111 nM in data set [8], > 10 µM at Cytochrome P450 2D6 and > 10 µM against Cytochrome P450 2C9.
